According to ChEMBL document CHEMBL5150070, “Tricyclic SpiroLactams Kill Mycobacteria In Vitro and In Vivo by Inhibiting Type II NADH Dehydrogenases” (J Med Chem, 2022):
≈ marks a conversion by molar mass, not a printed value. Calls of active or inactive are those of the source. No cut-off for these calls is given here.

Tests used:
[1] = test system: Mycobacterium tuberculosis; assay: Antimycobacterial activity against Mycobacterium tuberculosis H37Rv assessed as reduction in bacterial cell growth by measuring resazurin reduction incubated for 6 days by fluorescence microplate based assay; assay type: functional; conditions: time 6 day
[2] = molecular target: Type II NADH:quinone oxidoreductase Ndh (Mycobacterium tuberculosis, UniProt P95160); assay: Inhibition of Mycobacterium tuberculosis recombinant type II NADH dehydrogenase ndh expressed in Escherichia coli assessed as rate of NADH oxidation in the presence of an electron acceptor menadione
Summary of the method: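 Purified N-terminal MBP-tagged Mtb Ndh (Rv1854c) expressed in E. coli, 70 nM, with 500 µM NADH in 50 mM HEPES pH 7.1 (K₂HPO₄). Compound pre-incubated 15 min at 25°C, reaction started with 100 µM menadione. NADH oxidation followed at 340 nm every 60 s. Rate taken from linear slope; IC50 is the mean ± SD of at least 3 independent experiments.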

[3] = molecular target: T1, Type II NADH:quinone oxidoreductase NdhA (Mycobacterium tuberculosis, UniProt P95200); assay: Inhibition of Mycobacterium smegmatis MC2 155 recombinant ndhA assessed as rate of NADH oxidation in the presence of an electron acceptor menadione; set-up: species or system Mycolicibacterium smegmatis
T1 sequence (P95200 whole entry): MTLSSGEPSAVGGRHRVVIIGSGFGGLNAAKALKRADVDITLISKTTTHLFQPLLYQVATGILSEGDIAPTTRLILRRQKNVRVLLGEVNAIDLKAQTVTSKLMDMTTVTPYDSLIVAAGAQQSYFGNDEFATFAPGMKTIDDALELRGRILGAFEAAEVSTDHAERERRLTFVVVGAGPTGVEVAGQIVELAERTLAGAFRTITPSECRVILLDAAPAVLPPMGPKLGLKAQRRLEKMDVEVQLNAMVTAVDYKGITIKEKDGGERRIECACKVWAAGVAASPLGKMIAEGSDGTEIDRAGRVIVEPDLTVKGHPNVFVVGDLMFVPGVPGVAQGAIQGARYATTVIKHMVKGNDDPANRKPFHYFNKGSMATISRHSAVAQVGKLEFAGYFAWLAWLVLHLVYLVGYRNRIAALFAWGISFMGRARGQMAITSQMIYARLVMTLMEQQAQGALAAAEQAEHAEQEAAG

[4] = test system: Mycobacterium tuberculosis; assay: Antimycobacterial activity against Mycobacterium tuberculosis H37Rv infected in human A-THP1 macrophages assessed as viability of infected macrophages incubated for 96 hrs by fluorescence microplate assay; assay type: functional, organism-based
Summary of the method: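 THP-1 cells differentiated with 50 ng/mL PMA for 72 h, infected with log-phase H37Rv (MOI 10, 2 h), and extracellular bacteria killed with 50 µg/mL amikacin for 1 h. Cells detached and seeded at 5×10⁵/mL in RPMI-10% FBS with PMA onto pre-dispensed compound, 96 h at 37°C, 5% CO₂. Macrophage viability by 0.05% resazurin fluorescence.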

[5] = Octanol/PBS partition coefficient, logD of compound at pH 7.4 measured after 2 hrs by shake flask method; assay type: physicochemical; conditions: octanol/water, pH 7.4, 2 h
Summary of the method: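 A 10 mM DMSO stock was diluted 50-fold into 1:1 octanol:PBS pH 7.4 and shaken gently for 2 h at room temperature. Each phase was diluted 50-fold in MeOH and quantified by LC-MS/MS. LogD = log of the octanol/PBS concentration ratio from mass signals. Run in triplicate.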

[6] = test system: Mycobacterium marinum; assay: in vivo antimycobacterial efficacy in Mycobacterium marinum infected zebrafish larvae assessed as reduction in bacterial burden at 0.25 to 2 micog/ml measured after 2 to 4 days off post infection; assay type: functional, organism-based; conditions: time 2-4 day
[7] = Toxicity in noninfected zebrafish larvae assessed as larval development; set-up: species or system Danio rerio; conditions: in vivo
[8] = Toxicity in noninfected zebrafish larvae assessed as toxic effect; set-up: species or system Danio rerio; conditions: in vivo
[9] = test system: Mycobacterium marinum; assay: In vivo antimycobacterial efficacy in Mycobacterium marinum expressing Wasabi infected zebrafish larvae assessed as prolongation of survival treated for 4 days after 1 day post infection; assay type: functional, organism-based; conditions: dose 0.3-1.2 µM, time 4.0 day, DDE = dose-dependent effect
Summary of the method: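 Golden mutant or Tg(mpeg1:mCherry) zebrafish embryos were dechorionated and anaesthetised in 0.016% tricaine. At 30 hpf, 2–3 nL containing about 200–250 cfu of Wasabi-expressing M. marinum M (pTEC15) was injected into the caudal vein. The inoculum was confirmed by plating on 7H10. Embryos were kept in E3 at 28.5 °C, 12 per well, to follow infection and survival.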

[10] = test system: Mycobacterium marinum; assay: In vivo antimycobacterial efficacy in Mycobacterium marinum expressing Wasabi infected zebrafish larvae assessed as prolongation of survival time at 4.8 uM treated for 4 days after 1 day post infection; assay type: functional; conditions: time 4 day
[11] = test system: Mycobacterium tuberculosis; assay: Bactericidal activity against Non-replicating Mycobacterium tuberculosis ss18b-lux model assessed as decrease in luminescence at 10 to 10000 nM; assay type: functional, organism-based; conditions: dose 10-10000 nM, TDE = time-dependent effect
Summary of the method: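 Non-replicating streptomycin-starved 18b-lux (14-day starvation) diluted to OD600 0.15 in white 96-well plates with compound and incubated at 37°C. Luminescence read on days 1, 2, 5 and 7 and expressed relative to no-antibiotic controls (n ≥ 3).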

[12] = test system: Mycobacterium tuberculosis; assay: Bactericidal activity against Non-replicating Mycobacterium tuberculosis ss18b-lux assessed as decrease in colony forming unit measured at 1 uM after 1 weeks; assay type: functional
Summary of the method: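 Streptomycin-dependent 18b-lux starved of streptomycin for 14 days (OD600 reset to 0.2 on days 7 and 13) to become non-replicating. Diluted to OD600 0.15 on dispensed compound and held at 37°C. On day 7, active wells plated on 7H11-OADC with 50 µg/mL streptomycin and incubated up to 8 weeks for cfu.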

[13] = Aqueous solubility of compound in pH 7.4 […]; assay type: physicochemical; conditions: buffer
Summary of the method: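 A 10 mM DMSO stock was diluted 50-fold into PBS pH 7.4 or methanol and shaken gently for 24 h at room temperature. Samples were centrifuged, filtered (0.45 µm), diluted 50-fold in MeOH and analysed by LC-MS/MS. Solubility = (AUC PBS/AUC MeOH)×200. Run in triplicate.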

[14] = test system: Mycobacterium tuberculosis; assay: Antibiotic activity against Mycobacterium tuberculosis H37Rv assessed as reduction in bacterial cell growth by measuring resazurin reduction incubated for 6 days by fluorescence microplate based assay; assay type: functional; conditions: 144 h, time 6 day
[15] = test system: Mycobacterium marinum; assay: Antibiotic activity against Mycobacterium marinum M strain assessed as reduction in bacterial cell growth by measuring resazurin reduction incubated for 6 days by fluorescence microplate based assay; assay type: functional; conditions: 144 h, time 6 day
[16] = test system: Mycobacterium avium; assay: Antibiotic activity against Mycobacterium avium TMC 724, ATCC-25291 assessed as reduction in bacterial cell growth by measuring resazurin reduction incubated for 6 days by fluorescence microplate based assay; assay type: functional; conditions: TMC 724, ATCC-25291, 144 h, time 6 day
[17] = test system: Mycolicibacterium smegmatis; assay: Antibiotic activity against Mycobacterium smegmatis mc2155 assessed as reduction in bacterial cell growth by measuring resazurin reduction incubated for 6 days by fluorescence microplate based assay; assay type: functional; conditions: mc2155, 144 h, time 6 day
[18] = test system: Mycobacteroides abscessus; assay: Antibiotic activity against Mycobacterium abscessus CIP104536, Smooth variant assessed as reduction in bacterial cell growth by measuring resazurin reduction incubated for 6 days by fluorescence microplate based assay; assay type: functional; conditions: 144 h, time 6 day
[19] = test system: Mycobacteroides abscessus; assay: Antibiotic activity against Mycobacterium abscessus CIP104536, Rough variant assessed as reduction in bacterial cell growth by measuring resazurin reduction incubated for 6 days by fluorescence microplate based assay; assay type: functional; conditions: 144 h, time 6 day
[20] = test system: Bacillus subtilis; assay: Antibiotic activity against Bacillus subtilis ATCC6633 assessed as reduction in bacterial cell growth by measuring resazurin reduction incubated for 6 days by fluorescence microplate based assay; assay type: functional; conditions: ATCC6633, 144 h, time 6 day
[21] = test system: Staphylococcus aureus; assay: Antibiotic activity against Staphylococcus aureus SH1000 assessed as reduction in bacterial cell growth by measuring resazurin reduction incubated for 6 days by fluorescence microplate based assay; assay type: functional; conditions: SH1000, 144 h, time 6 day
Summary of the method: (§1)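 E. coli BW25113, E. coli ΔtolC and S. aureus SH1000 were cultured and tested in cation-adjusted Mueller Hinton II broth. Viability was read by adding resazurin and measuring resorufin fluorescence at Ex 530 nm / Em 590 nm.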

[22] = test system: Escherichia coli; assay: Antibiotic activity against Escherichia coli deltatolC BW25113 deltatolC assessed as reduction in bacterial cell growth by measuring resazurin reduction incubated for 6 days by fluorescence microplate based assay; assay type: functional; conditions: 144 h, time 6 day; summary of the method: as §1
[23] = test system: Pseudomonas aeruginosa; assay: Antibiotic activity against Pseudomonas aeruginosa POA1 assessed as reduction in bacterial cell growth by measuring resazurin reduction incubated for 6 days by fluorescence microplate based assay; assay type: functional; conditions: POA1, 144 h, time 6 day
[24] = test system: Klebsiella pneumoniae; assay: Antibiotic activity against Klebsiella pneumoniae LMG 2095 assessed as reduction in bacterial cell growth by measuring resazurin reduction incubated for 6 days by fluorescence microplate based assay; assay type: functional; conditions: LMG 2095, 144 h, time 6 day
[25] = test system: Acinetobacter baumannii; assay: Antibiotic activity against Acinetobacter baumannii LMG-17978 assessed as reduction in bacterial cell growth by measuring resazurin reduction incubated for 6 days by fluorescence microplate based assay; assay type: functional; conditions: LMG-17978, 144 h, time 6 day

Sequence of Type II NADH:quinone oxidoreductase Ndh (P95160 whole entry): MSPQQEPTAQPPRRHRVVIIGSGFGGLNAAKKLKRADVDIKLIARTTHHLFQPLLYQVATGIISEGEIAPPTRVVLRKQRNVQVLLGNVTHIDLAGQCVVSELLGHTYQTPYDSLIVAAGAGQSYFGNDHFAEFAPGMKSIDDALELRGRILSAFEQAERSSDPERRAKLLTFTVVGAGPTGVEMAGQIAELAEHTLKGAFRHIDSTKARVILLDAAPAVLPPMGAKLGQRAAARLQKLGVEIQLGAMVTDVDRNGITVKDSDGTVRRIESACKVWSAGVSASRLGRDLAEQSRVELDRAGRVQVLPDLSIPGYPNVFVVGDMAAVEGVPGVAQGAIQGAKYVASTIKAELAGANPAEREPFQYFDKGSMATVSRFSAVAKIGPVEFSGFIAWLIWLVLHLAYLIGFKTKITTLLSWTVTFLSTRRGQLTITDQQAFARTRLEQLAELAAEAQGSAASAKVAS

CC(C)[C@H]1CO[C@]23CCN(Cc4ccc(C(F)(F)F)nc4)C[C@H]2CCC(=O)N13
MIC98 [1]: 0.59 µM (≈ 0.234 µg/mL)
IC50 [2]: 32 nM
IC50 [3]: 330 nM
IC50 [4]: 2400 nM
logD [5]: 2.7
Activity [6]: Active
Activity [7]: Non-Toxic
Activity [8]: Non-Toxic
Activity [9]: Dde
Time [10]: 3 days

CC[C@H](C)[C@H]1CO[C@]23CCN(Cc4ccccc4)C[C@H]2CCC(=O)N13
MIC98 [1]: 9.5 µM (≈ 3.25 µg/mL)

COc1nc2ccc(Br)cc2cc1[C@@H](c1ccccc1)[C@@](O)(CCN(C)C)c1cccc2ccccc12 [BEDAQUILINE]
IC50 [4]: 34 nM
Activity [11]: Tde
Activity [12]: 1 log10CFU

C[C@H]1CO[C@]23CCN(Cc4ccccc4)C[C@H]2CCC(=O)N13
MIC98 [1]: >100 µM

CC(C)[C@H]1CO[C@]23CCN(Cc4ccc(Cl)cc4)C[C@H]2CCC(=O)N13
MIC98 [1]: 0.25 µM (≈ 0.0907 µg/mL)
IC50 [2]: 28 nM
IC50 [3]: 96 nM

Cc1ccc(CN2CC[C@]34OC[C@H](C(C)C)N3C(=O)CC[C@@H]4C2)cc1
MIC98 [1]: 1.7 µM (≈ 0.582 µg/mL)

CC(C)[C@H]1CO[C@]23CCN(Cc4ccccc4)C[C@H]2CCC(=O)N13
solubility [13]: 178 µM (≈ 58.5 µg/mL)
IC50 [3]: 980 nM
IC50 [4]: 8200 nM
logD [5]: 2.7
MIC [14]: 3.2 µM (≈ 1.05 µg/mL)
MIC [15]: 6.3 µM (≈ 2.07 µg/mL)
MIC [16]: 13.1 µM (≈ 4.3 µg/mL)
MIC [17]: 29.2 µM (≈ 9.59 µg/mL)
MIC [18]: ≥ 100 µM
MIC [19]: ≥ 100 µM
MIC [20]: > 100 µM
MIC [21]: > 100 µM
MIC [22]: > 100 µM
MIC [23]: > 100 µM
MIC [24]: > 100 µM
MIC [25]: > 100 µM
